{"source": "paper PMC12215028", "about": "(Scientific Reports, 2025)", "key": {"[1]": {"system": "A549, H460, H1299, and HCC827 cell lines", "assay": "MTT assay, statements over all four lines", "type": "cell-based, human", "settings": "48 h", "how_it_was_run": "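H460, H1299 and HCC827 cells were kept in RPMI1640 with 10% FBS at 37 °C and 5% CO₂. A549 cells were plated at 2,500 per well. Cells were exposed to 0–50 µM test compound (final; 3.125–50 µM twofold steps) or DMSO control for 24, 48 and 72 h. MTT was then added for 2 h at 37 °C, formazan was dissolved in DMSO, and OD was read at 570 nm. Data are mean ± standard deviation; IC50 was calculated from viability.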"}, "p-EGFR(Y1068)": {"system": "p-EGFR(Y1068)", "assay": "Western blot, NSCLC cell lines", "type": "cell-based, human", "settings": "A549 and H460 cells; 50 µM", "how_it_was_run": "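Cells were plated at 150,000 per well and treated with test compound or DMSO for 24 h. They were lysed in RIPA buffer with PMSF, DTT, NaF, Na₃VO₄ and protease inhibitors for 30 min on ice, then spun at 13,000 rpm for 30 min at 4 °C. Protein was quantified by Bradford assay and resolved by SDS-PAGE. Blots were probed with secondary antibodies at 1:5000 for 1 h at RT, detected by chemiluminescence and quantified by densitometry.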"}, "A549 cells": {"system": "A549 cells", "assay": "Subcutaneous xenograft mouse model", "type": "in vivo, BALB/c-nude male mice", "settings": "30 mg/kg", "how_it_was_run": "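Male BALB/c nude mice aged 6–7 weeks, under isoflurane, received 5 × 10⁶ A549 cells in 50 µL PBS plus 50 µL Matrigel subcutaneously in the flank. Groups of six received vehicle, test compound or reference compound by oral gavage three times weekly for 27 days. Vehicle was Tween 80:PEG400:ethanol:5% glucose 1:6:3:20, at 100 µL per 25 g mouse. Tumors were caliper-measured three times weekly; endpoint was about 1,500 mm³ or distress.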"}, "[2]": {"system": "A549 xenograft tumor tissue", "assay": "H&E staining of xenograft tumor tissue", "type": "in vivo, BALB/c-nude male mice", "settings": "30 mg/kg; compared to the vehicle group", "how_it_was_run": "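A549 cells (5 × 10⁶ in PBS plus Matrigel) were implanted subcutaneously into the flank of male nude mice aged 6–7 weeks. Compound was given by oral gavage three times weekly. Paraffin tumor sections were deparaffinized in xylene and rehydrated through graded ethanol. They were stained with hematoxylin for 30 s, differentiated in acid alcohol (0.3% HCl in 70% ethanol) and stained with eosin for 2 min. Sections were then dehydrated, cleared and mounted, and staining was quantified by image analysis.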"}, "p-EGFR": {"system": "p-EGFR", "assay": "Immunohistochemistry of xenograft tumor tissue", "type": "in vivo, BALB/c-nude male mice", "settings": "tumor tissues; compared to the vehicle group", "how_it_was_run": "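Paraffin sections of subcutaneous A549 flank tumors from nude mice were deparaffinized and rehydrated, and peroxidase was blocked with H₂O₂. Antigen retrieval used 0.01 M citrate (pH 6.0) at boiling for 10 min. Sections were blocked in normal goat serum for 1 h at RT, then incubated with anti-p-EGFR (Y1068) at 1:100 overnight at 4 °C. Detection used a biotinylated secondary (1 h, RT), ABC reagent (30 min) and DAB, with hematoxylin counterstain.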"}}, "data": [{"smiles": "CC(C)=CC(=O)O[C@H]1Cc2cc3ccc(=O)oc3cc2OC1(C)C", "note": "[decursin]", "values": [{"measurement": "cytotoxicity", "setting": "[1]", "value": "significant cytotoxicity at 50 µM"}, {"measurement": "p-EGFR(Y1068) expression levels", "setting": "p-EGFR(Y1068)", "value": "failed to inhibit EGFR phosphorylation"}, {"measurement": "tumor size at the experimental endpoint", "setting": "A549 cells; oral gavage three times per week, 27 days, vs vehicle", "value": "no statistically significant reduction"}, {"measurement": "body weight changes", "setting": "A549 cells; vs control, throughout the experimental period", "value": "no significant difference"}, {"measurement": "tumor cell density (H&E)", "setting": "[2]", "value": "did not show a significant difference"}, {"measurement": "p-EGFR-positive cells / expression (IHC)", "setting": "p-EGFR", "value": "not significantly reduced"}]}]}
